The values that follow come from ChEMBL document CHEMBL4350961, “Discovery of Pyrrolo[3,2- d]pyrimidin-4-one Derivatives as a New Class of Potent and Cell-Active Inhibitors of P300/CBP-Associated Factor Bromodomain” (J Med Chem, 2019).

The target of data set [1] is T1, Histone acetyltransferase KAT2A (Homo sapiens, UniProt Q92830). The data set can be described thus: Binding affinity to human N-terminal His-tagged GCN5 assessed as change in melting temperature at 10 uM by SYPRO orange dye-based fluorescence assay. In outline:
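Thermal shift with His-tagged human bromodomain at 2 μM final in 10 mM HEPES pH 7.5, 500 mM NaCl. Compound at 10 μM final with 0.1% DMSO; SYPRO Orange at 1:1000. Equilibrated 3 min at 25 °C, then heated from 25 to 95 °C at 1 °C/min. Melting temperature shift taken from fluorescence; at least duplicate.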

In data set [2] the target is T1, Histone acetyltransferase KAT2A. The data set can be described thus: Binding affinity to human partial length GCN5L2 (E726 to K837 residues) expressed in bacterial expression system at 1 uM by BROMOscan assay. In outline: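 BROMOscan bromodomain cross-screen run by an outside service, compound at 1 µM against 32 recombinant bromodomains. Binding given as percent of control.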

The nature of data set [3]: Aqueous solubility of the compound by HPLC analysis. Format: physicochemical. To be noted: buffer. In outline: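 Measured by HPLC on a C18 reversed-phase column.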
For data set [4], the species on record is Homo sapiens. In words: Inhibition of recombinant human BrSK2 S251I mutant (2 to end residues) at 10 uM using KKLNRTLSFAEPG as substrate measured after 40 mins in presence of [gamma33P]ATP by scintillation counting method.
Data set [5] deals with Cyclin-dependent kinase 5/CDK5 activator 1 (Homo sapiens) (UniProt Q00535+Q15078). In words: Inhibition of recombinant full-length human CDK5/p35 at 10 uM using histone H1 as substrate measured after 40 mins in presence of [gamma33P]ATP by scintillation counting method. In kind it is protein-complex assay.
In data set [6] the target is Cyclin-dependent kinase-like 4 (Homo sapiens) (UniProt Q5MAI5). The data set can be described thus: Inhibition of human CDKL4 at 10 uM by radiometric method. In outline: (§1)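 Kinase panel of 422 kinases screened by Eurofins KinaseProfiler at a single test-compound concentration of 10 µM.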
Data set [7] has as its target Dual specificity protein kinase CLK4 (Homo sapiens) (UniProt Q9HAZ1). In words: Inhibition of recombinant human CLK4 (128 to end residues) at 10 uM using YRRAAVPPSPSLSRHSSPHQS(p)EDEEE as substrate measured after 40 mins in presence of [gamma33P]ATP by scintillation counting method.
In data set [8] the target is Dual specificity tyrosine-phosphorylation-regulated kinase 3 (Homo sapiens) (UniProt O43781). The data set can be described thus: Inhibition of recombinant full-length human DYRK3 at 10 uM using RRRFRPASPLRGPPK as substrate measured after 40 mins in presence of [gamma33P]ATP by scintillation counting method.
For data set [9], the system named is Fibroblast growth factor receptor 1 (Homo sapiens), P11362 [V561M]. In words: Inhibition of recombinant human FGFR1 V561M mutant (456 to 765 residues) at 10 uM using GGEEEEYFELVKKKK as substrate measured after 40 mins in presence of [gamma33P]ATP by scintillation counting method.
For data set [10], the system named is Fibroblast growth factor receptor 2 (Homo sapiens), P21802 [N549H]. The data set can be described thus: Inhibition of recombinant human FGFR2 N549H mutant (456 to 770 residues) at 10 uM using GGEEEEYFELVKKKK as substrate measured after 40 mins in presence of [gamma33P]ATP by scintillation counting method.
In data set [11] the target is Homeodomain-interacting protein kinase 3 (Homo sapiens) (UniProt Q9H422). In words: Inhibition of recombinant human HIPK3 (161 to 562 residues) at 10 uM using myelin basic protein as substrate measured after 40 mins in presence of [gamma33P]ATP by scintillation counting method.
Homeodomain-interacting protein kinase 3 (Homo sapiens), sequence (Q9H422 whole entry, looked up, the tested form may be a part): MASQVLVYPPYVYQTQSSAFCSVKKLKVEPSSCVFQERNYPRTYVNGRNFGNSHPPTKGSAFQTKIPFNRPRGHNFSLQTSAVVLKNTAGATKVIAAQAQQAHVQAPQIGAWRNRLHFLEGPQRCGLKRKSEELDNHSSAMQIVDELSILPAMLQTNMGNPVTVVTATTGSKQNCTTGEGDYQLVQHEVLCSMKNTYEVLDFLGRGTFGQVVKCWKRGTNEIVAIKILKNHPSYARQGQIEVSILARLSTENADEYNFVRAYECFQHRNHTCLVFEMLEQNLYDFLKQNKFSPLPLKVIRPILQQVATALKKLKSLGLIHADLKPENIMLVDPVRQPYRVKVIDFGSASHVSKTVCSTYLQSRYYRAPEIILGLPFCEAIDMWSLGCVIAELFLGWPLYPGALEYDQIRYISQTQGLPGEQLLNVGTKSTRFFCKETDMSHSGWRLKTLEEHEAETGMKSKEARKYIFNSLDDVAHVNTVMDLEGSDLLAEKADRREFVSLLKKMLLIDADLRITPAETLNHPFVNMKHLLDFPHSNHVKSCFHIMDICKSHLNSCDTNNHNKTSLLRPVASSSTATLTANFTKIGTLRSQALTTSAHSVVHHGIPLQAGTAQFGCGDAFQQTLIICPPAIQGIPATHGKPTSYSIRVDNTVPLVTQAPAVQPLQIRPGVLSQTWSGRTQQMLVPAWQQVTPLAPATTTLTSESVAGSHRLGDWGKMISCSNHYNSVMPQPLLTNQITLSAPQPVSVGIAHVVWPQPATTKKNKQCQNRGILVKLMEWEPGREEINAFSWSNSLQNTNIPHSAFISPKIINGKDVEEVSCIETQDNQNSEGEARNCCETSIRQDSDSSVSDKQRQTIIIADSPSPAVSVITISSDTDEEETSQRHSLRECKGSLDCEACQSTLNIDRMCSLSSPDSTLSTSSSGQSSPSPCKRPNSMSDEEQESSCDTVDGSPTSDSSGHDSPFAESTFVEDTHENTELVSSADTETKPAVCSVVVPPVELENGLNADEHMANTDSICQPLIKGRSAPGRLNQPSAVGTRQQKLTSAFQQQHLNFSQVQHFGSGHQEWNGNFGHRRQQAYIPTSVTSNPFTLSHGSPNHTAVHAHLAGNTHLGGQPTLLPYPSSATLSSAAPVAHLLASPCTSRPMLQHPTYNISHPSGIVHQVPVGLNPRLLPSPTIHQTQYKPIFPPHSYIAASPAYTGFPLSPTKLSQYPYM
The target in data set [12] is Eukaryotic translation initiation factor 2-alpha kinase 3 (Homo sapiens) (UniProt Q9NZJ5). The data set can be described thus: Inhibition of recombinant human PEK (536 to end residues) at 10 uM using RSRSRSRSRSRSRSR as substrate measured after 40 mins in presence of [gamma33P]ATP by scintillation counting method.
Eukaryotic translation initiation factor 2-alpha kinase 3 (Homo sapiens), sequence (Q9NZJ5 whole entry): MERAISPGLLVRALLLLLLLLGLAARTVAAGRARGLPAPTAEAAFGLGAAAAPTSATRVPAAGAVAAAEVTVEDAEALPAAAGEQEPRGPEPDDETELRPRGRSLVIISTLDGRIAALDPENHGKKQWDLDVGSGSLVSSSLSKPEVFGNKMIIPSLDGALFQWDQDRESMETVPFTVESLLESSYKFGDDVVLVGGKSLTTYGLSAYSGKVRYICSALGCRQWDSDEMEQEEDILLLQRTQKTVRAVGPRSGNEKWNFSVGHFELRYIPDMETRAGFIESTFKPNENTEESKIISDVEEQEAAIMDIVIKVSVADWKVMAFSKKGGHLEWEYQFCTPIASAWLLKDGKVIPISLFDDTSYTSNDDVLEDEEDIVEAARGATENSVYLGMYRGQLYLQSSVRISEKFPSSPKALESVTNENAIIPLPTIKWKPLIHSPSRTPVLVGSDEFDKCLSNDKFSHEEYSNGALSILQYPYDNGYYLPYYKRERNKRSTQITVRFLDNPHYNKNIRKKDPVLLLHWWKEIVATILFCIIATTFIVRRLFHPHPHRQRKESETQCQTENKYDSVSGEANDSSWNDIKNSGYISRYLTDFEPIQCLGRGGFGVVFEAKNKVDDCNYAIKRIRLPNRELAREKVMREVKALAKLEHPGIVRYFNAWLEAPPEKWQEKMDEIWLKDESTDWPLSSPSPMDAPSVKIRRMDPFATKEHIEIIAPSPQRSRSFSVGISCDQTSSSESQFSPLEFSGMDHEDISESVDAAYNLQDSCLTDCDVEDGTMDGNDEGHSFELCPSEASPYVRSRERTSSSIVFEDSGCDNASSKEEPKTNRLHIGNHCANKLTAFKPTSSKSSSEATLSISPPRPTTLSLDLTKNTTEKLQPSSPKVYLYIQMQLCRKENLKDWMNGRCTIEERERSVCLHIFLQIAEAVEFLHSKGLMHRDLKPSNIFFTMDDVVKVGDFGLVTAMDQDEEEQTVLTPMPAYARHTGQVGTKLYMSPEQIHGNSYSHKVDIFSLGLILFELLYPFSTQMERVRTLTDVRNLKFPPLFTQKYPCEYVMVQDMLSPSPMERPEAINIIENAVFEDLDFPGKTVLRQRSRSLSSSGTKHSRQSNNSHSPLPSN
For data set [13], the species on record is Homo sapiens. In words: Inhibition of recombinant full-length human PKBalpha […] mutant at 10 uM using GRPRTSSFAEGKK as substrate measured after 40 mins in presence of [gamma33P]ATP by scintillation counting method.
The species named for data set [14] is Homo sapiens. In words: Inhibition of recombinant human PRAK R291E mutant at 10 uM using KKLRRTLSVA as substrate measured after 40 mins in presence of [gamma33P]ATP by scintillation counting method.
Data set [15] concerns Proto-oncogene tyrosine-protein kinase receptor Ret (Homo sapiens), P07949 [V804M]. The data set can be described thus: Inhibition of human Ret V804M mutant (658 to end residues) using KKKVSRSGLYRSPSMPENLNRPR as substrate measured after 40 mins in presence of [gamma33P]ATP by scintillation counting method. In outline:
as §1

The target in data set [16] is Mitogen-activated protein kinase 13 (Homo sapiens) (UniProt O15264). The data set can be described thus: Inhibition of recombinant full-length human SAPK4 at 10 uM using myelin basic protein as substrate measured after 40 mins in presence of [gamma33P]ATP by scintillation counting method.
In data set [17] the target is Serine/threonine-protein kinase SIK3 (Homo sapiens) (UniProt Q9Y2K2). The data set can be described thus: Inhibition of human SIK3 (1 to 307 residues) using KKKVSRSGLYRSPSMPENLNRPR as substrate measured after 40 mins in presence of [gamma33P]ATP by scintillation counting method. In outline: as §1
Data set [18] has as its target Serine/threonine-protein kinase PLK2 (Homo sapiens) (UniProt Q9NYY3). The data set can be described thus: Inhibition of human Snk (65 to 409 residues) using casein as substrate measured after 40 mins in presence of [gamma33P]ATP by scintillation counting method. A digest of the protocol:
as §1

For data set [19], the target named is Serine/threonine-protein kinase TAO1 (Homo sapiens) (UniProt Q7L7X3). In words: Inhibition of human TAO1 (1 to 327 residues) using myelin basic protein as substrate measured after 40 mins in presence of [gamma33P]ATP by scintillation counting method.
Serine/threonine-protein kinase TAO1 (Homo sapiens), sequence (Q7L7X3 whole entry, the tested form may be a part): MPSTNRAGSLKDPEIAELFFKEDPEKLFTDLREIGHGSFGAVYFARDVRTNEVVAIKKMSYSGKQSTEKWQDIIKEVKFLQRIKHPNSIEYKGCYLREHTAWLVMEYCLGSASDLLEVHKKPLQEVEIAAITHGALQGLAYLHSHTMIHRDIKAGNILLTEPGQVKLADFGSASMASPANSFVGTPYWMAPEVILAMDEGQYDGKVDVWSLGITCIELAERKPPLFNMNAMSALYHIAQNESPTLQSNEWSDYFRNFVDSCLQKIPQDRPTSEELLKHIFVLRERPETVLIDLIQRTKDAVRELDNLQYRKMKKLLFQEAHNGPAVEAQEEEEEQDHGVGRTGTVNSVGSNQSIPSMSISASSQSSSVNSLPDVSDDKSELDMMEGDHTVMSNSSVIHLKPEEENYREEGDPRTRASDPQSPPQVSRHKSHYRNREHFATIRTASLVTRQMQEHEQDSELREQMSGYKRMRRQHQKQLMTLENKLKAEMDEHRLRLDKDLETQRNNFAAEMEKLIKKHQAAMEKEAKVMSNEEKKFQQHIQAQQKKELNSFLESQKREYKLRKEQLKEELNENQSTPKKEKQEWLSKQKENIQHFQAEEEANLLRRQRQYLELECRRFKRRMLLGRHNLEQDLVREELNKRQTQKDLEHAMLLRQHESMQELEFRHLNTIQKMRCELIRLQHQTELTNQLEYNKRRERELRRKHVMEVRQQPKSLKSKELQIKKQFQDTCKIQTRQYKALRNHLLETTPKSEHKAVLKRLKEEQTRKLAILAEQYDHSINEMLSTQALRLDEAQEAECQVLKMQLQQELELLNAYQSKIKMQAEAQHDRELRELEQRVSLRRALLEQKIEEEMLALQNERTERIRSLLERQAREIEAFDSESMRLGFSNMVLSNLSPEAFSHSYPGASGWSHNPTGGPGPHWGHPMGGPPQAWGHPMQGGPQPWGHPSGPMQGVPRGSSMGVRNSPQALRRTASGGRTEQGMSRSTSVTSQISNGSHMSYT
In data set [20] the target is Serine/threonine-protein kinase TBK1 (Homo sapiens) (UniProt Q9UHD2). The data set can be described thus: Inhibition of recombinant full-length human TBK1 at 10 uM using KRRRALS(p)VASLPGL as substrate measured after 40 mins in presence of [gamma33P]ATP by scintillation counting method.
In data set [21] the target is TRAF2 and NCK-interacting protein kinase (Homo sapiens) (UniProt Q9UKE5). The data set can be described thus: Inhibition of human TNIK (1 to 367 residues) using RLGRDKYKTLRQIRQ as substrate measured after 40 mins in presence of [gamma33P]ATP by scintillation counting method.
Data set [22] deals with BDNF/NT-3 growth factors receptor (Homo sapiens) (UniProt Q16620). In words: Inhibition of human TrkB (455 to end residues) using poly(Glu, Tyr) 4:1 as substrate measured after 40 mins in presence of [gamma33P]ATP by scintillation counting method.
BDNF/NT-3 growth factors receptor (Homo sapiens), sequence (Q16620 32-822 limits assumed): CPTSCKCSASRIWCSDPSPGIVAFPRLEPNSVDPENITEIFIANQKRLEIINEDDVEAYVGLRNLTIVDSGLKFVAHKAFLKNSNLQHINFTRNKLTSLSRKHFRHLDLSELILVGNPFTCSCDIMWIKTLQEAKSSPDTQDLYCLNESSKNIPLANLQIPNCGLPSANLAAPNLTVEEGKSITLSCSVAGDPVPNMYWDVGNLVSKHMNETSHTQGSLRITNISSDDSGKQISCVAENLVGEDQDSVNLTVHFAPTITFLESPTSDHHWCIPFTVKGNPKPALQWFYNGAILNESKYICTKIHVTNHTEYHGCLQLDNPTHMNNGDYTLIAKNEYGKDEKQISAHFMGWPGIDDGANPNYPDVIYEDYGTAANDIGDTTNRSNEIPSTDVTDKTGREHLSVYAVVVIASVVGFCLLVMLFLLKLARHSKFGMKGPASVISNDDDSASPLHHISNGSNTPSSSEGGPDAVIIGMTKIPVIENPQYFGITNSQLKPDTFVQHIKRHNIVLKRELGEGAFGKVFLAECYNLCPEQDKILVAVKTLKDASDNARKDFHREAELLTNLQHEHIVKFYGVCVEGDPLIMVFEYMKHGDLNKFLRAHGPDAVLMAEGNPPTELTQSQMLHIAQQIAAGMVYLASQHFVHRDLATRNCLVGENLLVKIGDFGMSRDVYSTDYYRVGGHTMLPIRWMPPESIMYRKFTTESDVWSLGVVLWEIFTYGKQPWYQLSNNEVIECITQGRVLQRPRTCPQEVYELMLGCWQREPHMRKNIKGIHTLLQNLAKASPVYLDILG
Data set [23] relates to PI3-kinase p110-alpha/p85-alpha (Homo sapiens), P27986+P42336 [E545K]. The data set can be described thus: Inhibition of recombinant full-length human PI3K p110alpha/p85alpha E545K mutant at 10 uM using phosphatidylinositol-4, 5-bisphosphate as substrate measured after 40 mins by fluorescence assay. In kind it is protein-complex assay.
Data set [24] is filed under the species Homo sapiens. The data set can be described thus: Inhibition of recombinant full-length human PI3K p110alpha/p65alpha (1 to 571 residues) at 10 uM using phosphatidylinositol-4, 5-bisphosphate as substrate measured after 40 mins by HTRF assay. (In general: Time-resolved FRET reads energy transfer from a long-lived donor to a nearby acceptor.)

≈ marks a conversion by molar mass, not a printed value. Calls of active or inactive are those of the source. The rule behind the calls is not given here.

T1 sequence (Q92830 2-837 limits assumed): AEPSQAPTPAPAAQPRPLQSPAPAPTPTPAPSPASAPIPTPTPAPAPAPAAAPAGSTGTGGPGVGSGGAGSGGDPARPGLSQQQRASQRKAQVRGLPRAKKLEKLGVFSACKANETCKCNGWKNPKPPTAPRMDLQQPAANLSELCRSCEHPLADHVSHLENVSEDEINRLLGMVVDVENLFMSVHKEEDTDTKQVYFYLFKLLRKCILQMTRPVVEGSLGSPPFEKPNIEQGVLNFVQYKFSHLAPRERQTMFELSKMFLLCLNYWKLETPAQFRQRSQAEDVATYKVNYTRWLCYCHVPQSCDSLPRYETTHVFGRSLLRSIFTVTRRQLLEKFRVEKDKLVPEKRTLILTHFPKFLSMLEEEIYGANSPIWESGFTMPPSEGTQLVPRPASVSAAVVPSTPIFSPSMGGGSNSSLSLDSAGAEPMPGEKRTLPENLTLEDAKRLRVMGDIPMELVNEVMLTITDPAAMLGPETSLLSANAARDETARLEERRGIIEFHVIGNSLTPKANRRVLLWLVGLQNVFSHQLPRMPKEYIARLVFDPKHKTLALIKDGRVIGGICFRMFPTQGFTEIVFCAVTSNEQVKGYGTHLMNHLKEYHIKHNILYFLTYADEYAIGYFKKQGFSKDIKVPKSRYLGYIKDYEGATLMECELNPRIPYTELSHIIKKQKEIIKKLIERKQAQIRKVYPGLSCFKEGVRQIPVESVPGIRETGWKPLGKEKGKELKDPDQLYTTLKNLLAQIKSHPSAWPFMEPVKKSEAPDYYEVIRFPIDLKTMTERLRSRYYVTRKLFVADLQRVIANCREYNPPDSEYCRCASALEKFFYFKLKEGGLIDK

Consider `CN1C[C@H](Nc2nc3cc[nH]c3c(=O)n2C)C[C@H](c2ccc3c(c2)OCCO3)C1`, for which the ΔTm in data set [1] turned out to be 7.3 °C. Also, in data set [2], the result was Active. The compound further registered a solubility in [3] of 480 µM (≈ 190 µg/mL). Besides, the inhibition entry (in the data set listed under Homo sapiens [4]; in data set [5]; in data set [6]; in data set [7]; in [8]; in data set [9]) was “inactive” each time. For the same compound, the inhibition result (in [10]; in data set [11]; in [12]; in the data set filed under Homo sapiens [13]; in the data set filed under Homo sapiens [14]; in data set [15]) was “inactive” throughout. In addition, the inhibition entry in data set [16], in data set [17], in data set [18], in [19], in [20] and in data set [21] was “inactive” each time. For the same compound, the inhibition entry (in data set [22]; in data set [23]; in the data set listed under Homo sapiens [24]) was “inactive” throughout.

As usually defined, the ΔTm is the shift of the melting midpoint relative to a reference. Usually solubility stands for how much of the substance goes into solution per volume. Higher therefore signals a readily soluble substance.
